Measured values from ChEMBL document CHEMBL3616382, “Catechols and 3-hydroxypyridones as inhibitors of the DNA repair complex ERCC1-XPF” (Bioorg Med Chem Lett, 2015).

What was measured:
[1] = target: T1, DNA excision repair protein ERCC-1/DNA repair endonuclease XPF (Homo sapiens, UniProt P07992+Q92889); assay: Inhibition of ERCC1-XPF (unknown origin) by high-throughput fluorescence based in-vitro endonuclease assay; type: protein-complex assay
T1 sequence (P07992 whole entry): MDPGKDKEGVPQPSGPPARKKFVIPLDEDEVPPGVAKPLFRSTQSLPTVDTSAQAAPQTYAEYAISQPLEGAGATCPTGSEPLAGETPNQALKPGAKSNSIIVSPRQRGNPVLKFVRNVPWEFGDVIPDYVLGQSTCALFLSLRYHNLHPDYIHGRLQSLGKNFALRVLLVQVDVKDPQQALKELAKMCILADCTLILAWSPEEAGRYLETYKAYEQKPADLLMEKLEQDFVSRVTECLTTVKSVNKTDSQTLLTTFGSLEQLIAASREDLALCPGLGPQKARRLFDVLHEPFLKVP
T1 sequence (Q92889 whole entry): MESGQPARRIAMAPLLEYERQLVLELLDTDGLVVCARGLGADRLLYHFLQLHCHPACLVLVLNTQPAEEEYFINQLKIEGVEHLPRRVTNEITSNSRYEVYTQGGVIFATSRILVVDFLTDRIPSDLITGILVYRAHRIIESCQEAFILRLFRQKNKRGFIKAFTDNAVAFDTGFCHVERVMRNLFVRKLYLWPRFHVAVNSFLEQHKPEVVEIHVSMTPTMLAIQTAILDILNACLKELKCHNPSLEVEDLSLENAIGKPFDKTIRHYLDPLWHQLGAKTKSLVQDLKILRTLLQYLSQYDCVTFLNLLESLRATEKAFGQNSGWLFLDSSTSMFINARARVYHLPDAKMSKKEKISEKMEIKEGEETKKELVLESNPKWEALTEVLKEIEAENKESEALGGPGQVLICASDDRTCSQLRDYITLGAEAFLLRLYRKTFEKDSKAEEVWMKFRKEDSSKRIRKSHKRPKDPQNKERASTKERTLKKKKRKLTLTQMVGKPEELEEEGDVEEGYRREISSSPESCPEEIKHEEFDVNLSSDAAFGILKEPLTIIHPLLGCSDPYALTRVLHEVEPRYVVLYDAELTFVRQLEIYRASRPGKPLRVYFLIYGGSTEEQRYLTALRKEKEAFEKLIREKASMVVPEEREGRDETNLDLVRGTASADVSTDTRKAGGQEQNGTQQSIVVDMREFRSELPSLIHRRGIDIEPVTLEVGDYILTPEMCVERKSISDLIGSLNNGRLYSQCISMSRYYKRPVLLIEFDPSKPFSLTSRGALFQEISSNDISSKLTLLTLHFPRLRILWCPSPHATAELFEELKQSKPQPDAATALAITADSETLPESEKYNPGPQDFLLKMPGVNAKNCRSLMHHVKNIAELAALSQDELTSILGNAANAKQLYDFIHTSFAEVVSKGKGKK

Flap endonuclease 1 = Flap endonuclease 1 (Homo sapiens, UniProt P39748); assay: Inhibition of FEN1 (unknown origin)
Deoxyribonuclease-1 = target: T2, Deoxyribonuclease-1 (Homo sapiens, UniProt P24855); assay: Inhibition of DNAse1 (unknown origin)
T2 sequence (P24855 whole entry): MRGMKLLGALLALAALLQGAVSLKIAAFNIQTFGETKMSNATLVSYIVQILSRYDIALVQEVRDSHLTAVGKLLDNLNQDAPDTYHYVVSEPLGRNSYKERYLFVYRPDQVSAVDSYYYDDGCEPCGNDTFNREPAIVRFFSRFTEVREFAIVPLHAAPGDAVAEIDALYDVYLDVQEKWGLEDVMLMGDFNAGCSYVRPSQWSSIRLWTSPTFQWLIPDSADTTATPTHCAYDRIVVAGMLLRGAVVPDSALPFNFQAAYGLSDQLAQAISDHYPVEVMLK

[2] = Half life in mouse liver microsomes; type: ADME
[3] = Apparent permeability by PAMPA method; type: physicochemical
[4] = target: T1, DNA excision repair protein ERCC-1/DNA repair endonuclease XPF; assay: Binding affinity to ERCC1-XPF (unknown origin) by SPR assay; type: protein-complex assay
[5] = Lipophilicity, log D of the compound; type: physicochemical; settings: octanol/water
HepG2 = assay: Cytotoxicity against human HepG2 cells; type: cell-based
Outline: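 Hep-G2 cells exposed to compound at concentrations up to 10 μM; toxicity assessed.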

[6] = Half life in human liver microsomes; type: ADME
[7] = target: T3, DNA excision repair protein ERCC-1/DNA repair endonuclease XPF (Homo sapiens) (UniProt P07992+Q92889); settings: A-375, 1.28 uM
[8] = target: T3, DNA excision repair protein ERCC-1/DNA repair endonuclease XPF (Homo sapiens); settings: A-375, 2.48 uM
[9] = target: T3, DNA excision repair protein ERCC-1/DNA repair endonuclease XPF (Homo sapiens); settings: A-375, 10 uM
A-375 [10] = assay: Cytotoxicity against human A375 cells assessed as reduction in cell number at 10 uM incubated for 5 days; type: cell-based; settings: a-375, 120 h
Outline: (§1)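 A375 melanoma cells treated with compound alone over 0.6–10 μM for 5 days; cell count determined by high-content imaging. Data from 4 separate experiments, error bars SD.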

[11] = target: T3, DNA excision repair protein ERCC-1/DNA repair endonuclease XPF (Homo sapiens); assay: Inhibition of ERCC1-XPF in human A375 cells assessed as induction of delay in DNA repair by measuring cumulative frequency of cells at 10 uM pre-incubated for 1 hr before 5 uM cisplatin exposure for 1 hr and measured after 6 hrs by […] based gammaH2AX foci assay (reference value: 45.43%); type: cell-based; set-up: scale not given: the % may be the effect or the level left; settings: A-375
Outline: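 A375 cells pretreated with compound (10 μM) for 1 h, then 5 μM cisplatin for 1 h to induce damage, with continued compound exposure for 6 h. γH2AX foci per cell quantified by immunofluorescence with specific antibody and high-content imaging; cumulative Gaussian fit of foci distribution. 2 representative experiments, triplicates each, error bars SEM.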

[12] = target: T1, DNA excision repair protein ERCC-1/DNA repair endonuclease XPF; assay: Inhibition of ERCC1-XPF in human A375 cells assessed as reduction in direct nucleotide excision repair of UV-damaged pEGFP plasmid incubated for 234 hrs by recombinant GFP reporter assay; type: cell-based, A-375; settings: in the assay text read “24 hrs” for “234 hrs”
Outline: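 A375 cells co-transfected with UV-damaged or undamaged pEGFP plus pGL3 luciferase plasmid, treated with compound up to 60 μM for 24 h. GFP/luciferase ratio for damaged plasmid divided by that for undamaged, then normalized to no-compound controls to give % NER activity (DNA Repair Index); IC50 from plot against concentration.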

[13] = target: T3, DNA excision repair protein ERCC-1/DNA repair endonuclease XPF (Homo sapiens); settings: A-375, 4.96 uM
[14] = target: T3, DNA excision repair protein ERCC-1/DNA repair endonuclease XPF (Homo sapiens); settings: A-375, 0.624 uM
A-375 [15] = assay: Cytotoxicity against human A375 cells assessed as reduction in cell number at 4.89 uM incubated for 5 days; type: cell-based; settings: a-375, 120 h, 4.96 µM, in the assay text read “4.96 uM” for “4.89 uM”; outline: as §1

Sequence of Flap endonuclease 1 (P39748 whole entry): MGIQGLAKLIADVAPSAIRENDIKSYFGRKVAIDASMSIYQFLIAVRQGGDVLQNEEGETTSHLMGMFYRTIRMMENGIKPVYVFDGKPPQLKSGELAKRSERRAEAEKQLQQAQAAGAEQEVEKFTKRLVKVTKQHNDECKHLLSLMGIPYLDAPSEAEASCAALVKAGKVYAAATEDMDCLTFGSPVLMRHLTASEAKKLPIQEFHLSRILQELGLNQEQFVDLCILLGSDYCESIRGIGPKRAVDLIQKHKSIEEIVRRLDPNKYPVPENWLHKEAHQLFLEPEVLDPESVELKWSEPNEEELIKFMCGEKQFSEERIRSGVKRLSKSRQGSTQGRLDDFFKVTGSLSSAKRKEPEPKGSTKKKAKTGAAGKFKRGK

| IC50 [1] | IC50 (Flap endonuclease 1) | IC50 (Deoxyribonuclease-1) | Structure (SMILES) | also measured |
| --- | --- | --- | --- | --- |
| 1.4 µM | > 100 µM | > 100 µM | O=C(CC1CCCCC1)NCc1ccc(O)c(O)c1 |  |
| 12.1 µM | > 100 µM | > 100 µM | O=C(COc1ccccc1)NCc1ccc(O)c(O)c1 |  |
| 2 µM | > 100 µM | > 100 µM | O=C(CNc1ccccc1)N/N=C/c1ccc(O)c(O)c1 |  |
| 100 µM |  |  | O=C(Cc1ccc(Cl)cc1Cl)NCc1c[nH]c(=O)c(O)c1 |  |
| 4 µM |  |  | N#Cc1cccc(CC(=O)NCc2ccc(O)c(O)c2)c1 |  |
| 7.8 µM | > 100 µM | > 100 µM | Oc1ccc(-c2nc(Cc3ccc(Cl)cc3)no2)cc1O |  |
| 1 µM | > 100 µM | > 100 µM | O=C(Cc1ccc(Cl)cc1)NCc1ccc(O)c(O)c1 |  |
| 1 µM | > 100 µM | > 100 µM | O=C(Cc1ccc(Cl)cc1Cl)N1CCc2cc(O)c(O)cc2C1 |  |
| 1.6 µM | > 100 µM |  | O=C(NCc1ccc(O)c(O)c1)C1(c2ccccc2)CCCCC1 |  |
| 33 µM | > 100 µM | > 100 µM | Cc1cccc(NCC(=O)N/N=C/c2cc(Br)c(O)c(O)c2Br)c1 |  |
| 4.8 µM | > 100 µM | > 100 µM | O=C(NCc1ccc(O)c(O)c1)Nc1ccc(Cl)cc1 |  |
| 0.8 µM | > 100 µM | > 100 µM | CN(Cc1ccc(O)c(O)c1)C(=O)Cc1ccc(Cl)cc1Cl |  |
| 15.2 µM | > 100 µM | > 100 µM | O=C(CNc1ccccc1)NCCc1ccc(O)c(O)c1 |  |
| 1.6 µM | > 100 µM | > 100 µM | O=C(CNc1ccccc1)Nc1ccc(O)c(O)c1 |  |
| 1.6 µM | > 100 µM | > 100 µM | O=C(Cc1ccc(Cl)cc1Cl)NCc1ccc(O)c(O)c1Cl |  |
| 7.9 µM | > 100 µM | > 100 µM | O=C(Cc1ccc(N2CCOCC2)cc1)NCc1ccc(O)c(O)c1 |  |
| 13.5 µM | > 100 µM | > 100 µM | CC(=O)Nc1ccc(-c2c[nH]c(=O)c(O)c2)cc1 |  |
| > 100 µM |  |  | Cn1cc(-c2ccc(F)cc2)cc(O)c1=O |  |
| 5.2 µM | > 100 µM | > 100 µM | O=c1[nH]cc(-c2cccc(-n3cccn3)c2)cc1O |  |
| 1.8 µM | > 100 µM |  | CC(C(=O)NCc1ccc(O)c(O)c1)c1ccccc1 (centres undefined) |  |
| 24.5 µM | > 100 µM | > 100 µM | O=C(NCc1ccc(O)c(O)c1)c1ccccc1 |  |

More lines, now with the values behind:

| Structure (SMILES) | IC50 [1] | IC50 (Flap endonuclease 1) | IC50 (Deoxyribonuclease-1) | also measured |
| --- | --- | --- | --- | --- |
| O=c1[nH]c(-c2ccc(F)cc2)ccc1O | 55.2 µM |  |  |  |
| O=S(=O)(Cc1ccc(Cl)cc1Cl)NCc1ccc(O)c(O)c1 | 2.9 µM | > 100 µM | > 100 µM |  |
| O=C1N(Cc2ccc(Cl)cc2)CCN1Cc1ccc(O)c(O)c1 | 4.1 µM | > 100 µM | > 100 µM |  |
| CC(=O)N1CCN(CC(=O)NCc2ccc(O)c(O)c2)CC1 | > 100 µM |  | > 100 µM |  |
| O=C(Cc1ccc(O)c(O)c1)NCc1ccc(Cl)cc1Cl | 0.74 µM | > 100 µM | > 100 µM |  |
| O=C(Cc1ccc(Cl)cc1Cl)NCc1cc(O)c(O)cc1F | 1.1 µM | > 100 µM | > 100 µM |  |
| O=C(Cc1ccccc1Cl)NCc1ccc(O)c(O)c1 | 0.8 µM | > 100 µM | > 100 µM |  |
| O=C(NCc1ccc(O)c(O)c1)C1CCN(Cc2ccc(F)cc2)CC1 | 5.8 µM | > 100 µM | > 100 µM |  |
| O=c1[nH]cc(-c2ccc(F)cc2)cc1O | 8.7 µM | > 100 µM | > 100 µM | half-life [2]: > 400 min; Papp [3]: 4.4 ×10⁻⁶ cm/s; Kd [4]: 3.5 µM; logD [5]: 2; Activity (HepG2): > 10 µM; half-life [6]: > 400 min |
| O=c1[nH]ccc(-c2ccc(F)cc2)c1O | > 100 µM |  |  |  |
| O=C(CNc1ccccc1)NCc1ccc(O)c(O)c1 | 0.9 µM | > 100 µM | > 100 µM |  |
| O=C(CCc1ccccc1)NCc1ccc(O)c(O)c1 | 7.3 µM | > 100 µM | > 100 µM |  |
| O=C(Cc1ccc(Cl)cc1Cl)NCc1ccc(O)c(O)c1 | 0.63 µM | > 100 µM | > 100 µM | PF50 [7]: 1.15; PF50 [8]: 1.51; PF50 [9]: 2.03; Activity (A-375 [10]): Toxic; half-life [2]: 23 min; Activity [11]: 50.2%; IC50 [12]: 15.6 µM; Papp [3]: 3.9 ×10⁻⁶ cm/s; Kd [4]: 30 µM; PF50 [13]: 1.68; logD [5]: 2.7; PF50 [14]: 1.08; Activity (A-375 [15]): Toxic; Activity (HepG2): > 10 µM; half-life [6]: 28 min |
| COc1ccc(CC(=O)NCc2ccc(O)c(O)c2)cc1 | 2.6 µM |  |  |  |
| CC(C)C(=O)NCc1ccc(O)c(O)c1 | 24 µM |  |  |  |
| Oc1ccc(Cc2nc(-c3ccc(Cl)cc3)no2)cc1O | 12.2 µM | > 100 µM | > 100 µM |  |
| O=C(NCc1ccc(O)c(O)c1)C1CCCC1 | 24.6 µM | > 100 µM | > 100 µM |  |
| Cn1ncc2ccc(-c3c[nH]c(=O)c(O)c3)cc21 | 14.6 µM | > 100 µM | > 100 µM |  |
| O=C(Cc1cccnc1)NCc1ccc(O)c(O)c1 | 25.6 µM |  |  |  |
| O=c1[nH]cc(Br)cc1O | 24 µM |  |  |  |
| O=C(Cc1ccccc1)NCc1ccc(O)c(O)c1 | 13.3 µM | > 100 µM | > 100 µM |  |
| O=c1[nH]cc(-c2ccc(F)c(Cl)c2)cc1O | 13.1 µM | > 100 µM | > 100 µM |  |
